Results: ChEMBL document CHEMBL2093137, “WHO-TDR NTD Screening”
Values after ≈ are worked out from the molar mass of the structure shown.

Experiments:
[1] = WHO-TDR: Cytotoxicity; type: toxicity, cell-based; details: human, MRC5 cells
Plasmodium falciparum K1 = assay: WHO-TDR: Malaria; type: functional, organism-based, Homo sapiens; details: Erythrocyte
Procedure, shortened: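 Values are IC50 figures for antiplasmodial potency. They come from a whole-organism screen of 10,000 diverse Life Chemicals compounds against Plasmodium falciparum K1 growing inside human red blood cells, run by previously published standard procedures.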

Trypanosoma cruzi = assay: WHO-TDR: Chagas disease; type: functional, organism-based, Homo sapiens; details: MRC5
Procedure, shortened: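 Each IC50 reflects antiparasitic potency against intracellular amastigotes of Trypanosoma cruzi Tulahuen CL2 beta-galactosidase strain. These were cultured in MRC-5SV2 human lung fibroblasts and exposed to a 10,000-compound diverse Life Chemicals library screened according to published standard procedures with a reference drug as positive control.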

[2] = system: Trypanosoma brucei brucei; assay: WHO-TDR: Human African Trypanosomiasis (HAT); type: functional, organism-based; details: Squib-427
Procedure, shortened: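 Values are IC50 figures for antiparasitic potency. They come from a whole-organism screen of 10,000 diverse Life Chemicals compounds against bloodstream-form Trypanosoma brucei (Squib 427 strain).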

Leishmania infantum = assay: WHO-TDR: Leishmaniasis; type: functional, organism-based, Mus musculus; details: Macrophage
Procedure, shortened: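 Values are IC50 figures for antiparasitic potency. They come from a whole-organism screen of a 10,000-compound diverse Life Chemicals library against Leishmania infantum MHOM/MA(BE)/67 amastigotes inside murine peritoneal macrophage host cells.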

Schistosoma mansoni = assay: WHO-TDR: Schistosomiasis; type: functional; set-up: concentration or dose not given beside the values
Procedure, shortened: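 In this whole-organism assay, larval and/or adult worms of Schistosoma mansoni (Puerto Rican strain) were exposed to compounds from a diverse Life Chemicals library of 10,000 members. A reference drug served as positive control. Activity is stated as percent inhibition and IC50.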

Onchocerca ochengi [3] = assay: (§1) WHO-TDR: Onchocerciasis; type: functional; set-up: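 at 12.5 µM on microfilariae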
Procedure, shortened: (§2)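 Microfilariae of Onchocerca ochengi or Onchocerca lienalis, animal pathogens standing in for the human parasite, were exposed to compounds in a whole-organism screen. The compounds came from a 10,000-compound diverse Life Chemicals library filtered for drug-likeness and reactive groups. Results are expressed as percent inhibition and IC50.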

Onchocerca ochengi [4] = assay: as §1; type: functional; set-up: concentration or dose not given beside the values; procedure, shortened: as §2; remark: listed apart in the source

Row | Compound | IC50 [1] [µg/mL] | IC50 (Plasmodium falciparum K1) [µg/mL] | IC50 (Trypanosoma cruzi) [µg/mL] | IC50 [2] [µg/mL] | IC50 (Leishmania infantum) [µg/mL] | % Inhibition (Schistosoma mansoni) [%] | % Inhibition (Onchocerca ochengi [3]) [%] | % Inhibition (Onchocerca ochengi [4]) [%]
1 | Cc1nnc(NC(=O)COc2cccc3ccc(N4CCCC(C)C4)nc23)s1 (stereo not drawn) | > 11.9 | > 11.9 | 0.407 (≈ 1.02 µM) | > 11.9 | 6.18 (≈ 15.5 µM) | 0 | 50 | 0
2 | O=C(CC1CCCCN1S(=O)(=O)c1ccc(Cl)cc1)Nc1ccc2c(c1)OCO2 (stereo not drawn) | > 13.1 | > 13.1 | 0.789 (≈ 1.81 µM) | 4.24 (≈ 9.71 µM) | > 13.1 | 0 | 0 | 0
3 | Cc1ccc(S(=O)(=O)N2CCCCC2CC(=O)Nc2ccc(Cl)cc2)cc1 (stereo not drawn) | > 12.2 | > 12.2 | 0.421 (≈ 1.03 µM) | 5.79 (≈ 14.2 µM) | > 12.2 | 0 | 0 | 0
4 | Cc1ccc(S(=O)(=O)N2CCCCC2CC(=O)Nc2ccc(F)c(C(F)(F)F)c2)cc1 (stereo not drawn) | > 13.8 | > 13.8 | 0.889 (≈ 1.94 µM) | 6.11 (≈ 13.3 µM) | > 13.8 | 0 | 0 | 0
5 | O=C(CC1CCCCN1S(=O)(=O)c1ccc(Cl)cc1)NCCC1=CCCCC1 (stereo not drawn) | 12.7 (≈ 30 µM) | > 12.7 | 0.517 (≈ 1.22 µM) | 4.23 (≈ 9.95 µM) | 6.6 (≈ 15.5 µM) | 0 | 0 | 0
6 | CCOC(=O)c1ccc(NC(=O)CC2CCCCN2S(=O)(=O)c2ccc(OC)cc2)cc1 (stereo not drawn) | 2.03 (≈ 4.4 µM) | > 13.8 | 0.449 (≈ 0.975 µM) | 4.53 (≈ 9.83 µM) | > 13.8 | 0 | 0 | 0
7 | Cc1ccc2c(c1)NC(=O)c1cc(NC(=O)C3CCCC3)ccc1O2 | > 10.1 | 0.441 (≈ 1.31 µM) | > 10.1 | > 10.1 | > 10.1 | 0 | 0 | 0
8 | COc1ccc2oc(-c3csc(NC(=O)c4cccc(OC)c4OC)n3)cc2c1 | > 12.3 | > 12.3 | > 12.3 | > 12.3 | 0.638 (≈ 1.55 µM) | 0 | 0 | 0
9 | CN1CCc2cc(C(CNC(=O)COc3ccc(Cl)cc3Cl)N3CCCC3)ccc21 (stereo not drawn) | 11.6 (≈ 25.9 µM) | 5.1 (≈ 11.4 µM) | 4.36 (≈ 9.73 µM) | 0.43 (≈ 0.959 µM) | 3.38 (≈ 7.54 µM) | 0 | 50 | 0
10 | CN1CCN(C(CNC(=O)c2ccc(F)c(F)c2)c2ccc3c(c2)CCN3C)CC1 (stereo not drawn) | 3.34 (≈ 8.05 µM) | 1.47 (≈ 3.54 µM) | > 12.4 | > 12.4 | 4.03 (≈ 9.71 µM) | 0 | 100 | 0
11 | CN1CCN(C(CNC(=O)COc2ccccc2F)c2ccc3c(c2)CCN3C)CC1 (stereo not drawn) | > 12.8 | 3.56 (≈ 8.35 µM) | > 12.8 | 4.14 (≈ 9.71 µM) | 1.9 (≈ 4.46 µM) | 0 | 0 | 0
12 | CN1CCCc2cc(C(CNC(=O)COc3ccc(Cl)cc3)N3CCCC3)ccc21 (stereo not drawn) | > 12.8 | > 12.8 | 4.46 (≈ 10.4 µM) | 0.411 (≈ 0.96 µM) | 4.16 (≈ 9.71 µM) | 25 | 0 | 0
13 | CN1CCCc2cc(C(CNC(=O)c3ccc4c(c3)OCO4)N3CCOCC3)ccc21 (stereo not drawn) | 11.2 (≈ 26.3 µM) | > 12.7 | 4.94 (≈ 11.7 µM) | > 12.7 | > 12.7 | 0 | 100 | 0
14 | CN1CCCc2cc(C(CNC(=O)c3cccs3)N3CCCCC3)ccc21 (stereo not drawn) | > 11.5 | > 11.5 | 10.4 (≈ 27.2 µM) | 3.68 (≈ 9.6 µM) | > 11.5 | 0 | 100 | 0
15 | C=CCN1C(=O)C(C)(C)COc2cc(NS(=O)(=O)c3ccccc3Cl)ccc21 | > 12.6 | > 12.6 | 4.05 (≈ 9.61 µM) | 4.04 (≈ 9.6 µM) | 4.09 (≈ 9.71 µM) | 0 | 100 | 0
16 | C=CCN1C(=O)C(C)(C)COc2cc(NS(=O)(=O)C3CCCCC3)ccc21 | > 11.8 | > 11.8 | 8.42 (≈ 21.4 µM) | 3.72 (≈ 9.49 µM) | > 11.8 | 0 | 100 | 60

Row | Compound | IC50 [1] [µg/mL] | IC50 (Plasmodium falciparum K1) [µg/mL] | IC50 (Trypanosoma cruzi) [µg/mL] | IC50 [2] [µg/mL] | IC50 (Leishmania infantum) [µg/mL] | % Inhibition (Schistosoma mansoni) [%] | % Inhibition (Onchocerca ochengi [3]) [%] | % Inhibition (Onchocerca ochengi [4]) [%]
17 | CCCN1C(=O)C(C)(C)COc2cc(NS(=O)(=O)c3c(C)c(C)cc(C)c3C)ccc21 | > 13.3 | > 13.3 | 3.55 (≈ 7.99 µM) | 4.27 (≈ 9.6 µM) | > 13.3 | 0 | 100 | 0
18 | CCCN1C(=O)C(C)(C)COc2cc(NS(=O)(=O)Cc3ccc(C)cc3)ccc21 | > 12.5 | > 12.5 | > 12.5 | 4.62 (≈ 11.1 µM) | > 12.5 | 0 | 100 | 60
19 | CC(C)CN1C(=O)C(C)(C)COc2cc(NS(=O)(=O)c3ccccc3Br)ccc21 | > 14.4 | > 14.4 | 4.3 (≈ 8.93 µM) | 4.62 (≈ 9.6 µM) | > 14.4 | 0 | 100 | 0
20 | CN1C(=O)C(C)(C)COc2ccc(NS(=O)(=O)c3ccccc3F)cc21 | > 11.4 | > 11.4 | > 11.4 | > 11.4 | > 11.4 | 0 | 100 | 0
21 | C=CCN1C(=O)C(C)(C)COc2ccc(NS(=O)(=O)c3ccc4c(c3)OCCO4)cc21 | > 13.3 | > 13.3 | > 13.3 | > 13.3 | > 13.3 | 0 | 100 | 0
22 | C=CCN1C(=O)C(C)(C)COc2ccc(NS(=O)(=O)c3ccc4c(c3)CCCC4)cc21 | > 13.2 | > 13.2 | 11.4 (≈ 26 µM) | > 13.2 | 4.28 (≈ 9.71 µM) | 0 | 100 | 0
23 | CCc1ccc(S(=O)(=O)Nc2ccc3c(c2)NC(=O)C(C)(C)CO3)s1 | > 11.4 | > 11.4 | 3.45 (≈ 9.08 µM) | 3.08 (≈ 8.08 µM) | 3.69 (≈ 9.71 µM) | 0 | 100 | 60
24 | CC(C)S(=O)(=O)Nc1ccc2c(c1)NC(=O)C(C)(C)CO2 | > 9.37 | 3.66 (≈ 11.7 µM) | 3.93 (≈ 12.6 µM) | 6.82 (≈ 21.8 µM) | > 9.37 | 0 | 100 | 0
25 | CC1(C)COc2ccc(NS(=O)(=O)c3cccc4ccccc34)cc2NC1=O | > 11.9 | > 11.9 | > 11.9 | 6.16 (≈ 15.5 µM) | > 11.9 | 0 | 100 | 0
26 | Cc1ccc(Cl)cc1S(=O)(=O)Nc1ccc2c(c1)NC(=O)C(C)(C)CO2 | > 11.8 | > 11.8 | 3.95 (≈ 10 µM) | 3.89 (≈ 9.85 µM) | > 11.8 | 0 | 100 | 0
27 | CCc1ccc2nc(N(CCN(CC)CC)C(=O)Cc3ccc4c(c3)OCO4)sc2c1 | > 14.3 | 4.52 (≈ 10.3 µM) | 3.61 (≈ 8.21 µM) | 0.457 (≈ 1.04 µM) | 7.4 (≈ 16.8 µM) | 0 | 0 | 0
28 | CCN(CC)CCN(C(=O)Cc1ccc2c(c1)OCO2)c1nc2c(C)cc(C)cc2s1 | 11.2 (≈ 25.4 µM) | 4.32 (≈ 9.83 µM) | 4.58 (≈ 10.4 µM) | 0.452 (≈ 1.03 µM) | 7.4 (≈ 16.8 µM) | 0 | 0 | 0
29 | CCN(CC)CCN(C(=O)Cc1ccc2c(c1)OCO2)c1nc2c(C)c(C)ccc2s1 | > 14.3 | 8.03 (≈ 18.3 µM) | 9.51 (≈ 21.6 µM) | 0.452 (≈ 1.03 µM) | > 14.3 | 0 | 0 | 0
30 | O=C(Cc1csc(NS(=O)(=O)c2ccc(Cl)cc2)n1)Nc1ccc(F)c(F)c1 | > 13.3 | > 13.3 | > 13.3 | > 13.3 | > 13.3 | 0 | 100 | 0
31 | CCOC(=O)c1ccccc1NC(=O)CSc1ncc(-c2ccccc2)[nH]1 | > 11.4 | > 11.4 | > 11.4 | > 11.4 | > 11.4 | 0 | 100 | 0
